Where two headings read alike, the source gives them in different places.
Key:
[1] = molecular target: T1, insulin receptor isoform A (IR-A) (Homo sapiens, UniProt P06213); assay: Insulin receptor binding assay; details: CHO cell lysates, [125I]-labeled insulin competition; Fig. 6C
Method in brief: (§1)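 CHO cells expressing insulin receptor isoforms A and B were grown in DMEM with 10% FBS and 1% penicillin-streptomycin, then serum-starved. Cell lysates were incubated with [125I]-insulin with or without excess unlabeled competitor. Bound and free tracer were separated by gel filtration and radioactivity was counted per fraction. IC50 values came from competitive binding curves.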

[2] = molecular target: insulin-like growth factor 1 receptor (IGF-1R) (Homo sapiens, UniProt P08069); assay: IGF-1R binding assay; details: H19-7/IGF-1R cell line, [125I]-labeled IGF competition; Fig. 6E
Sequence of insulin-like growth factor 1 receptor (IGF-1R) (P08069 31-736 limits assumed): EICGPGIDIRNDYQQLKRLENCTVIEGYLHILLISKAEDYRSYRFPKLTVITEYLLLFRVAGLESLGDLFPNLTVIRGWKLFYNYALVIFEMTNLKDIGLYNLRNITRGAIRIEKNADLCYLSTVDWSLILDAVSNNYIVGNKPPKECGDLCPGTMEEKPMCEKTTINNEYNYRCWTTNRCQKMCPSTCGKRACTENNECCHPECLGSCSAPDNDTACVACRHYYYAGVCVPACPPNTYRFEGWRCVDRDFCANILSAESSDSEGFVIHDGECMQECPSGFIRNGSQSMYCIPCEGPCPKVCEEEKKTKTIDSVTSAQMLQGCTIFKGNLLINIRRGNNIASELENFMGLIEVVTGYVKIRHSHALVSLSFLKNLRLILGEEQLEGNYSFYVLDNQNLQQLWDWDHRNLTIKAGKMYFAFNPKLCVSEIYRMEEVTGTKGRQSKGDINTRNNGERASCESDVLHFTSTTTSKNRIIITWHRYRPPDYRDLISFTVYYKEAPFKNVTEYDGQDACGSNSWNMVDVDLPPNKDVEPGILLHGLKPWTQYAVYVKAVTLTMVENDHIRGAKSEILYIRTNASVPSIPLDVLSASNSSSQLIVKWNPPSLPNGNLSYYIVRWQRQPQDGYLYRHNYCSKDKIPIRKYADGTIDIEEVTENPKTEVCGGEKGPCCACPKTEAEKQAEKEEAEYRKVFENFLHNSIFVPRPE
Sequence of insulin-like growth factor 1 receptor (IGF-1R) (P08069 741-1367 limits assumed): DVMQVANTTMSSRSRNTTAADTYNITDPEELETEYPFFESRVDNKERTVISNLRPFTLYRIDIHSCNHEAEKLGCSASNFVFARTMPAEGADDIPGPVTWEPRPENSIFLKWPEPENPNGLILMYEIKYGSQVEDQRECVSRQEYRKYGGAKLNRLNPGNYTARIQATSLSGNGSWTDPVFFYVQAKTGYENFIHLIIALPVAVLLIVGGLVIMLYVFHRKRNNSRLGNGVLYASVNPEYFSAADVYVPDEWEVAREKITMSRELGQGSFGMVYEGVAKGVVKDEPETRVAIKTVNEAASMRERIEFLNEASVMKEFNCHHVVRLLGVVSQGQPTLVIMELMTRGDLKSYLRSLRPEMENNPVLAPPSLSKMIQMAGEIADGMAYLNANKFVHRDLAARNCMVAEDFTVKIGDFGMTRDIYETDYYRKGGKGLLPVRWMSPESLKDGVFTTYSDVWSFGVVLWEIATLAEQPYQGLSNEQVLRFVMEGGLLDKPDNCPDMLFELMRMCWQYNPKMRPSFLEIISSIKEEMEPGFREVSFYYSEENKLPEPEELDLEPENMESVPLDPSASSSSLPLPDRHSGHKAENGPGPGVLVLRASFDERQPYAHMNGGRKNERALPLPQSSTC

[3] = tested on: type 1 diabetic rats; type: in vivo, NOD rats
Method in brief: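 […]. […] Single dose: overnight fast, then tail-vein glucose by glucometer at 1, 2, 4 and 6 h. Multiple dose: daily injections, glucose at 2, 4 and 6 h post-injection. Triplicate measurements, means reported.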

[4] = Toxicokinetic / pharmacokinetic study of insulin injection in Beagle dogs; type: in vivo, Beagle dogs (Canis lupus familiaris); details: subcutaneous, across all doses (0.5, 1, 1.5 IU/kg vs Lantus 1.5 IU/kg), Fig. 5
[5] = molecular target: T1, insulin receptor isoform A (IR-A); assay: Insulin receptor phosphorylation assay; type: cell-based; details: CHO cells expressing insulin receptor; phospho-specific ELISA; Fig. 6A
Method in brief: (§2)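 CHO cells expressing IR isoforms A and B were cultured in DMEM with 10% FBS and 1% penicillin-streptomycin, then serum-starved. Cells were exposed to insulin at 0.1, 1 or 10 nM for 5, 15 or 30 min. Lysates were applied to anti-phosphotyrosine-coated wells and detected with an HRP-conjugated secondary antibody. Receptor phosphorylation was quantified from absorbance.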

[6] = molecular target: T2, insulin receptor isoform B (IR-B) (Homo sapiens, UniProt P06213); assay: Insulin receptor binding assay; details: CHO cell lysates, [125I]-labeled insulin competition; Fig. 6D
T2 sequence (P06213 28-758 limits assumed): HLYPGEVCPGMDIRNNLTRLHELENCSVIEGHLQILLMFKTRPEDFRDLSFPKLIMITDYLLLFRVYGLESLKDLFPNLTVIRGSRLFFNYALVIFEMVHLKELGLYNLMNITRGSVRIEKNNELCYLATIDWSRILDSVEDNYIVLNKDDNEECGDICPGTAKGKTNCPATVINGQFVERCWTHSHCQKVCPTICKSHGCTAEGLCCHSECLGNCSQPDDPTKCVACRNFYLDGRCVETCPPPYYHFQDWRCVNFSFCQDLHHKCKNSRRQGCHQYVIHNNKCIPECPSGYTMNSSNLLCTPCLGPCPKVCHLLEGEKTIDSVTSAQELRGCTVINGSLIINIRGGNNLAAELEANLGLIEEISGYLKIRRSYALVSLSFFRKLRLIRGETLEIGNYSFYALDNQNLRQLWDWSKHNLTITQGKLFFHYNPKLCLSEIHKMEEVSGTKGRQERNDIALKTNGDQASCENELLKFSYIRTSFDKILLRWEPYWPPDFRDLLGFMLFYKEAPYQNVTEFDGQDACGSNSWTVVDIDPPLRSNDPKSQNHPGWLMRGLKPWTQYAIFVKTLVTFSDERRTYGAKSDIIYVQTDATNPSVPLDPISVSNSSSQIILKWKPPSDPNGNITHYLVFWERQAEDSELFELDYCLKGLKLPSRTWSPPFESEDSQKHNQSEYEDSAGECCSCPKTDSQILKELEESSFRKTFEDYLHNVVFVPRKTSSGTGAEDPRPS
T2 sequence (P06213 763-1382 limits assumed): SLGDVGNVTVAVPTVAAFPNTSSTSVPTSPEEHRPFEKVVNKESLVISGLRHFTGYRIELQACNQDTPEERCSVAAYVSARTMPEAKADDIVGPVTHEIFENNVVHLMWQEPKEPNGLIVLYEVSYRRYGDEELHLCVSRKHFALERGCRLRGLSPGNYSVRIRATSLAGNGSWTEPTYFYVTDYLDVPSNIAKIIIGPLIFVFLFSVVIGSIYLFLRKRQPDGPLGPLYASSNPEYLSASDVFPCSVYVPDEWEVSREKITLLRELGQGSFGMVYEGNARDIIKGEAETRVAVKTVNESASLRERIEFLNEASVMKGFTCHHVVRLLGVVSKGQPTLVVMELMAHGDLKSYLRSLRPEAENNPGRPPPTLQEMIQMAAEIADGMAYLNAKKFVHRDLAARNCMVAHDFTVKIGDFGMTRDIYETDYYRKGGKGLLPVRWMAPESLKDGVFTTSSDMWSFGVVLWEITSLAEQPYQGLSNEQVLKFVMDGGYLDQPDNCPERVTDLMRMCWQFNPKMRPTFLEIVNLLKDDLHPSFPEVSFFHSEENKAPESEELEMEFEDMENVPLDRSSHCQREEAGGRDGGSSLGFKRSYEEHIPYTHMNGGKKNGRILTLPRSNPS
Method in brief: as §1

[7] = tested on: animals; assay: In vivo immunogenicity studies in animals; details: no details given
[8] = molecular target: T2, insulin receptor isoform B (IR-B); assay: Insulin receptor phosphorylation assay; type: cell-based; details: CHO cells expressing insulin receptor; phospho-specific ELISA; Fig. 6B
Method in brief: as §2

[9] = molecular target: insulin lisargine (human); assay: crystal structure
[10] = molecular target: insulin lisargine (human); assay: crystal structure; remark: listed apart in the source

T1 sequence (P06213 28-1370 isoform P06213-2 limits assumed): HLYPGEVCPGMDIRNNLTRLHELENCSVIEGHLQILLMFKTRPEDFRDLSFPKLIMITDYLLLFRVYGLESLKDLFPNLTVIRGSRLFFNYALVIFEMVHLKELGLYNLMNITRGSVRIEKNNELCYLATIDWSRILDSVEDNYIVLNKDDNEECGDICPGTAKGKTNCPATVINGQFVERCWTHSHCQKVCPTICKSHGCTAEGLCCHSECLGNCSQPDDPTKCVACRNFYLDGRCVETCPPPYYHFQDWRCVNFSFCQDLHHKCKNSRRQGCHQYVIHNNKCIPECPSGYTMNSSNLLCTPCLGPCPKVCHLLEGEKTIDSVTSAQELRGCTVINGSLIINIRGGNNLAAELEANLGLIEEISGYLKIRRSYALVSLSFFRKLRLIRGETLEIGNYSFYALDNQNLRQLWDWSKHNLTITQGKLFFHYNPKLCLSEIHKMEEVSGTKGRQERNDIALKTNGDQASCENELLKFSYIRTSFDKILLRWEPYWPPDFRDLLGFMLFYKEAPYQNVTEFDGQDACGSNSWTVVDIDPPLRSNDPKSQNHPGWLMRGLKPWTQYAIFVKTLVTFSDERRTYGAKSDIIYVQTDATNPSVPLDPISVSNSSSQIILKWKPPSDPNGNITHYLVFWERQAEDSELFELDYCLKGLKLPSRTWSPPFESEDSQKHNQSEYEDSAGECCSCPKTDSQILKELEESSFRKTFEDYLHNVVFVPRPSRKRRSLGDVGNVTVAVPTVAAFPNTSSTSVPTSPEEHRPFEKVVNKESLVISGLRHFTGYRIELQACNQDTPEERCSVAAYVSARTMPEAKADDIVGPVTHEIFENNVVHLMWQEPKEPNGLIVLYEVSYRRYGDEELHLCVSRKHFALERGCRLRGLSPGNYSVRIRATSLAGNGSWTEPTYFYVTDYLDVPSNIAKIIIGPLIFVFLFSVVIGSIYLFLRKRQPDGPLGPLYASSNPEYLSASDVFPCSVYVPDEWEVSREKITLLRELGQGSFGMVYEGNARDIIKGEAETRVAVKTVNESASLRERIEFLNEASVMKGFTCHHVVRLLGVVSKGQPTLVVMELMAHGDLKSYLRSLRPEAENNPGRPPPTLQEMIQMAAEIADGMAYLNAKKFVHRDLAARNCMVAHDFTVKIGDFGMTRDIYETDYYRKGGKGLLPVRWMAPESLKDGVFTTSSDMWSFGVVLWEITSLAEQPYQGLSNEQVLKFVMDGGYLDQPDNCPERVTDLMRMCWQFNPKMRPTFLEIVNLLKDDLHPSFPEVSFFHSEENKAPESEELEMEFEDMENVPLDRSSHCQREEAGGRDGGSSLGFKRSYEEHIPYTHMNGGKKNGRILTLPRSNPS
T1 sequence (P06213 763-1382 limits assumed): as the sequence (P06213 763-1382 limits assumed) above

binding affinity to IR-A compared with Lantus [1] | IR-A phosphorylation levels compared with Lantus [5] | binding affinity to IR-B compared with Lantus [6] | IR-B phosphorylation levels compared with Lantus [8] | stoichiometry N [9] | stoichiometry N [10] | Substance | IGF-1R binding affinity / IC50 compared with Lantus (insulin glargine) [2] | glucose-lowering effect compared with glargine ([3]; 5 IU/kg (abstract)) | blood glucose levels compared with solvent control, multiple-dose ([3]; daily administration, at 2, 4 and 6 h post-administration, Fig. 4B) | glucose-lowering effects compared with Aspart Insulin ([3]; equivalent dose of 5 IU/kg, single-dose and multiple-dose studies) | time of most pronounced glucose-lowering effect, multiple-dose ([3]; multiple-dose, 5 IU/kg group, Fig. 4B) [h] | time of peak glucose-lowering effect, multiple-dose ([3]; multiple-dose, 10 IU/kg, Fig. 4B) [h] | blood glucose levels compared with solvent control, single-dose ([3]; single dose (2.5, 5, 10 IU/kg), at 1, 2, 4 and 6 h post-administration, Fig. 4A) | time point of most pronounced glucose-lowering effect, single-dose ([3]; single dose, Fig. 4A) [h] | plasma insulin concentrations compared with Lantus (insulin glargine) [4] | immunogenicity in animals [7]
comparable binding affinities | no significant differences | comparable binding affinities | no significant differences |  |  | insulin lisargine | no significant differences in binding affinity or IC50 values | significantly outperformed glargine | significant reductions | comparable to the clinical drug Aspart Insulin | 4 | 6 | statistically significant reductions | 4 | no significant differences | favorable safety profile
 |  |  |  | 6 | 2 | insulin lisargine (ligand) |  |  |  |  |  |  |  |  |  | 

Reference: article PMC12464261 (Scientific Reports, 2025)
